Data reported in ChEMBL document CHEMBL1811848 (Bioorg Med Chem Lett, 2011).

Columns and labels:
Rattus norvegicus [1] = test: Toxicity in male Wistar rat assessed as kidney to body weight ratio at 30 mg/kg, po measured after 28 days (reference value: 0.745 +/- 0.012); type: organism-based; design: dose 30 mg/kg, route oral; details: in vivo, 672 h
Rattus norvegicus [2] = test: Toxicity in male Wistar rat assessed as epididymine to body weight ratio at 30 mg/kg, po measured after 28 days (reference value: 0.391 +/- 0.017); type: organism-based; design: dose 30 mg/kg, route oral; details: in vivo, 672 h
Rattus norvegicus [3] = test: Toxicity in female Wistar rat assessed as adrenal to body weight ratio at 30 mg/kg, po measured after 28 days (reference value: 0.028 +/- 0.001); type: organism-based; design: dose 30 mg/kg, route oral; details: in vivo, 672 h
Mus musculus [4] = test: Hypolipidemic activity in Swiss albino mouse assessed as reduction in triglyceride level at 0.1 mg/kg, po; type: functional; design: scale not given: the % may be the effect or the level left
Mus musculus [5] = test: Hypolipidemic activity in Swiss albino mouse assessed as reduction in triglyceride level at 1 mg/kg, po; type: functional; design: scale not given: the % may be the effect or the level left
Rattus norvegicus [6] = test: Toxicity in female Wistar rat assessed as liver to body weight ratio at 30 mg/kg, po measured after 28 days (reference value: 3.091 +/- 0.087); type: organism-based; design: dose 30 mg/kg, route oral; details: in vivo, 672 h
Rattus norvegicus [7] = test: Toxicity in male Wistar rat assessed as Glucose level at 3 mg/kg, po measured after 28 days (reference value: 70 +/- 3.49 mg/dl); type: organism-based; design: dose 3 mg/kg, route oral; details: in vivo, 672 h
Rattus norvegicus [8] = test: Toxicity in male Wistar rat assessed as hemoglobin level at 3 mg/kg, po measured after 28 days (reference value: 13.66 +/- 0.23 g/dl); type: organism-based; design: dose 3 mg/kg, route oral; details: in vivo, 672 h
Rattus norvegicus [9] = test: Toxicity in female Wistar rat assessed as ovary to body weight ratio at 30 mg/kg, po measured after 28 days (reference value: 0.039 +/- 0.005); type: organism-based, Female gonad; design: dose 30 mg/kg, route oral; details: in vivo, 672 h
Mus musculus [10] = test: Antihyperglycemic activity in db/db mouse assessed as reduction in plasma glucose level at 0.1 mg/kg, po; type: functional; design: scale not given: the % may be the effect or the level left
Rattus norvegicus [11] = test: Toxicity in female Wistar rat assessed as brain to body weight ratio at 30 mg/kg, po measured after 28 days (reference value: 0.970 +/- 0.023); type: organism-based; design: dose 30 mg/kg, route oral; details: in vivo, 672 h
Rattus norvegicus [12] = test: Toxicity in female Wistar rat assessed as kidney to body weight ratio at 30 mg/kg, po measured after 28 days (reference value: 0.733 +/- 0.007); type: organism-based; design: dose 30 mg/kg, route oral; details: in vivo, 672 h
Rattus norvegicus [13] = test: Toxicity in female Wistar rat assessed as glucose level at 30 mg/kg, po measured after 28 days (reference value: 69.94 +/- 2.30 mg/dl); type: organism-based; design: dose 30 mg/kg, route oral; details: in vivo, 672 h
Rattus norvegicus [14] = test: Toxicity in male Wistar rat assessed as albumin level at 3 mg/kg, po measured after 28 days (reference value: 3.66 +/- 0.10 g.dl); type: organism-based; design: dose 3 mg/kg, route oral; details: in vivo, 672 h
Mus musculus [15] = test: Hypolipidemic activity in db/db mouse assessed as reduction in triglyceride level at 0.003 mg/kg, po; type: functional; design: scale not given: the % may be the effect or the level left
Rattus norvegicus [16] = test: Toxicity in female Wistar rat assessed as change in body weight at 30 mg/kg, po measured after 28 days relative to control; type: organism-based; design: dose 30 mg/kg, route oral; details: in vivo, 672 h
In short: (§1)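 Wistar rats received 3 or 30 mg/kg orally for 28 days. Body weight was recorded weekly, and the % change in body weight over the study is tabulated.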

Mus musculus [17] = test: Antihyperglycemic activity in db/db mouse assessed as reduction in plasma glucose level at 3 mg/kg, po; type: functional; design: scale not given: the % may be the effect or the level left
Rattus norvegicus [18] = test: Toxicity in female Wistar rat assessed as change in body weight at 3 mg/kg, po measured after 28 days relative to control; type: organism-based; design: dose 3 mg/kg, route oral; details: in vivo, 672 h; in short: as §1
Rattus norvegicus [19] = test: Toxicity in female Wistar rat assessed as uterus to body weight ratio at 30 mg/kg, po measured after 28 days (reference value: 0.233 +/- 0.041); type: organism-based; design: dose 30 mg/kg, route oral; details: in vivo, 672 h
[20] = molecular target: T1, Peroxisome proliferator-activated receptor gamma (Homo sapiens, UniProt P37231); test: Transactivation of human PPARgamma expressed in human HepG2 cells co-transfected with PPRE3-TK-Luc by luciferase reporter gene assay; type: cell-based
T1 sequence (P37231 whole entry): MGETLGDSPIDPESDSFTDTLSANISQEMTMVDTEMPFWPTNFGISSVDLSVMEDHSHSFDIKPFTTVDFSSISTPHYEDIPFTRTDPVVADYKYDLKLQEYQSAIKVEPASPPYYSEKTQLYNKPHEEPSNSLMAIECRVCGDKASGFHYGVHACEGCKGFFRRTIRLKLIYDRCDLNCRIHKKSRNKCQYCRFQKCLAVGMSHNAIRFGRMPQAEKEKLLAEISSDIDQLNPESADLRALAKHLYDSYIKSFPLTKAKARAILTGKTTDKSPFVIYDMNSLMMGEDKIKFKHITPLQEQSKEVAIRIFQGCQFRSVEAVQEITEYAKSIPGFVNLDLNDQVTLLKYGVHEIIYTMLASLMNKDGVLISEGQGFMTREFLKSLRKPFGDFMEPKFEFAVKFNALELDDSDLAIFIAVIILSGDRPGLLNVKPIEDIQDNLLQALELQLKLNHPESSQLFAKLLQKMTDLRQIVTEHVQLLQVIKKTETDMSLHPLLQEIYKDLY
In short: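 HepG2 cells transfected with pSG5 vector carrying hPPARα, hPPARγ or hPPARδ cDNA, co-transfected with PPRE3-TK-luc. Firefly luciferase activity measured with a commercial kit. β-galactosidase activity read on an ELISA reader. Controls: WY14643 (α), rosiglitazone (γ), GW501516 (δ).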

Mus musculus [21] = test: Hypolipidemic activity in Swiss albino mouse assessed as reduction in triglyceride level at 0.003 mg/kg, po; type: functional; design: scale not given: the % may be the effect or the level left
Rattus norvegicus [22] = test: Toxicity in male Wistar rat assessed as ALP level at 30 mg/kg, po measured after 28 days (reference value: 243.88 +/- 20.34 U/L); details: in vivo, 672 h
[23] = molecular target: T2, Peroxisome proliferator-activated receptor gamma (Homo sapiens) (UniProt P37231); test: Transactivation of human PPARgamma expressed in human HepG2 cells co-transfected with PPRE3-TK-Luc by luciferase reporter gene assay relative to Rosiglitazone; type: cell-based
T2 sequence (whole entry): T1 sequence (P37231 whole entry)
In short: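 Same HepG2 hPPARα or hPPARγ / PPRE3-TK-luc luciferase transactivation assay. Efficacy expressed as percent of maximal response, normalized to 100% for the reference agonist: WY-14643 for α, rosiglitazone for γ.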

Mus musculus [24] = test: Hypolipidemic activity in db/db mouse assessed as reduction in triglyceride level at 1 mg/kg, po; type: functional; design: scale not given: the % may be the effect or the level left
Rattus norvegicus [25] = test: Toxicity in male Wistar rat assessed as change in body weight at 3 mg/kg, po measured after 28 days relative to control; type: organism-based; design: dose 3 mg/kg, route oral; details: in vivo, 672 h
Rattus norvegicus [26] = test: Toxicity in female Wistar rat assessed as brain to body weight ratio at 3 mg/kg, po measured after 28 days (reference value: 0.970 +/- 0.023); type: organism-based; design: dose 3 mg/kg, route oral; details: in vivo, 672 h
Rattus norvegicus [27] = test: Toxicity in female Wistar rat assessed as albumin level at 30 mg/kg, po measured after 28 days (reference value: 3.92 +/- 0.18 g.dl); type: organism-based; design: dose 30 mg/kg, route oral; details: in vivo, 672 h
Rattus norvegicus [28] = test: Toxicity in female Wistar rat assessed as ovary to body weight ratio at 3 mg/kg, po measured after 28 days (reference value: 0.039 +/- 0.005); type: organism-based, Female gonad; design: dose 3 mg/kg, route oral; details: in vivo, 672 h
Rattus norvegicus [29] = test: Toxicity in female Wistar rat assessed as adrenal to body weight ratio at 3 mg/kg, po measured after 28 days (reference value: 0.028 +/- 0.001); type: organism-based; design: dose 3 mg/kg, route oral; details: in vivo, 672 h
Mus musculus [30] = test: Hypolipidemic activity in Swiss albino mouse assessed as reduction in triglyceride level at 0.01 mg/kg, po; type: functional; design: scale not given: the % may be the effect or the level left

CCO[C@@H](Cc1ccc(OCCc2nc(-c3ccc(C)s3)oc2C)cc1)C(=O)O
Ratio (Rattus norvegicus [1]): 0.955 | Ratio (Rattus norvegicus [2]): 0.432 | Ratio (Rattus norvegicus [3]): 0.022 | Activity (Mus musculus [4]): 71.8% | Activity (Mus musculus [5]): 82% | Ratio (Rattus norvegicus [6]): 7.075 | Activity (Rattus norvegicus [7]): 75.74 mg/dL | Activity (Rattus norvegicus [8]): 12.2 g/dL | Ratio (Rattus norvegicus [9]): 0.024 | Activity (Mus musculus [10]): 51.7% | Ratio (Rattus norvegicus [11]): 0.939 | Ratio (Rattus norvegicus [12]): 0.915 | Activity (Rattus norvegicus [13]): 91.79 mg/dL | Activity (Rattus norvegicus [14]): 3.91 g/dL | Activity (Mus musculus [15]): 7.2% | Activity (Rattus norvegicus [16]): 21.71% | Activity (Mus musculus [17]): 62.2% | Activity (Rattus norvegicus [18]): 21.77% | Ratio (Rattus norvegicus [19]): 0.189 | EC50 [20]: 0.018 nM | Activity (Mus musculus [21]): 41.5% | Activity (Rattus norvegicus [22]): 679.13 U/L | Emax [23]: 165% | Activity (Mus musculus [24]): 64.2% | Activity (Rattus norvegicus [25]): 33.99% | Ratio (Rattus norvegicus [26]): 0.947 | Activity (Rattus norvegicus [27]): 4.12 g/dL | Ratio (Rattus norvegicus [28]): 0.02 | Ratio (Rattus norvegicus [29]): 0.02 | Activity (Mus musculus [30]): 61.9%
